ChEMBL document CHEMBL1671711, “Serum and cerebrospinal fluid levels of colistin in pediatric patients” (Antimicrob Agents Chemother, 2010)

Experiments:
Format in all cases: ADME, organism-based
[1] = Drug level in pediatric patient cerebrospinal fluid with gram-negative bacterial infection at 16 mg/kg/day, iv administered every 8 hrs for 51 days measured after 30 mins by LS/MS/MS analysis; parameters: route intravenous; conditions: human, in vivo, 0.5 h
Procedure, shortened: (§1)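 CMS was given by 20-min IV infusion in saline every 8 h, and CSF was taken from EVD systems after the end of infusion. The CSF–serum 1:1 mix was treated with 1 M H2SO4 for 15–20 min, then 1 M NaOH, then acetonitrile with 0.1% TFA. CMS was calculated as colistin after hydrolysis minus colistin before hydrolysis, by LC-MS-MS, with CMS controls of 0.25–18.5 μg/ml. Values are means of two days; course 1 was sampled once.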

Serum [2] = assay: Drug level in pediatric patient serum with gram-negative bacterial infection assessed as Colistin level at 4.8 mg/kg/day, iv administered every 8 hrs for 7 days measured after 30 mins by LS/MS/MS analysis; parameters: route intravenous; conditions: human, in vivo, 0.5 h
Procedure, shortened: (§2)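 Blood was drawn 30 min after the end of the 20-min IV CMS infusion, given every 8 h. Serum was separated by centrifugation, stored at −80°C, and assayed by LC-MS-MS for colistin A plus B (interday CV <4.4%, accuracy within ±1.9%). Values are means of two sampling days; course 1 was sampled once.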

Serum [3] = assay: Drug level in pediatric patient serum with gram-negative bacterial infection at 4.8 mg/kg/day, iv administered every 8 hrs for 7 days measured after 30 mins by LS/MS/MS analysis; parameters: route intravenous; conditions: human, in vivo, 0.5 h
Procedure, shortened: (§3)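 Serum was taken 30 min after the end of the 20-min IV CMS infusion (every 8 h) and stored at −80°C. It underwent acid hydrolysis with 1 M H2SO4 for 15–20 min, neutralisation with 1 M NaOH, and precipitation with acetonitrile containing 0.1% TFA. LC-MS-MS colistin before hydrolysis was subtracted from colistin after hydrolysis to give CMS. Values are means of two days.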

[4] = Drug level in pediatric patient cerebrospinal fluid with gram-negative bacterial infection assessed as Colistin level at 18 mg/kg/day, iv administered every 8 hrs for 42 days measured after 30 mins by LS/MS/MS analysis; parameters: route intravenous; conditions: human, in vivo, 0.5 h
Procedure, shortened: (§4)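 Children (1 month to 14 years) received CMS in 30 to 50 ml normal saline by 20-min IV infusion every 8 h. CSF was taken from EVD systems alongside blood, after the end of infusion, and stored at −80°C. It was diluted 1:1 with serum, protein-precipitated, and analysed by LC-MS-MS for colistin A plus B against standards in pH 7.4 phosphate-buffered artificial-CSF Ringer with serum. Values are means of two days; course 1 was sampled once.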

Serum [5] = assay: Drug level in pediatric patient serum with gram-negative bacterial infection assessed as Colistin level at 16 mg/kg/day, iv administered every 8 hrs for 51 days measured after 30 mins by LS/MS/MS analysis; parameters: route intravenous; conditions: human, in vivo, 0.5 h; procedure, shortened: as §2
[6] = Ratio of drug level in cerebrospinal fluid to Serum of pediatric patient with gram-negative bacterial infection assessed as Colistin level at16 mg/kg/day, iv administered every 8 hrs for 93 days by LS/MS/MS analysis; conditions: human, csf
Procedure, shortened: (§5)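 Percentages are the ratio of mean CSF concentration to mean serum concentration from paired samples. Blood was drawn immediately before and 30 min after the 20-min IV CMS infusion (every 8 h); CSF came from EVD systems concurrently. Both were measured by LC-MS-MS, for colistin directly and for CMS after acid hydrolysis. Pairs were repeated on two days.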

[7] = Drug level in pediatric patient cerebrospinal fluid with gram-negative bacterial infection assessed as Colistin level at 16 mg/kg/day, iv administered every 8 hrs for 93 days measured after 30 mins by LS/MS/MS analysis; parameters: route intravenous; conditions: human, in vivo, 0.5 h; procedure, shortened: as §4
[8] = Drug level in pediatric patient cerebrospinal fluid with gram-negative bacterial infection assessed as Colistin level at 16 mg/kg/day, iv administered every 8 hrs for 51 days measured after 30 mins by LS/MS/MS analysis; parameters: route intravenous; conditions: human, in vivo, 0.5 h; procedure, shortened: as §4
[9] = Ratio of drug level in cerebrospinal fluid to Serum of pediatric patient with gram-negative bacterial infection at 16 mg/kg/day, iv administered every 8 hrs for 51 days by LS/MS/MS analysis; parameters: route intravenous; conditions: human, csf; procedure, shortened: as §5
Serum [10] = assay: Drug level in pediatric patient serum with gram-negative bacterial infection before initiation of 10.4 mg/kg/day, iv administered every 8 hrs for 46 days by LS/MS/MS analysis; parameters: route intravenous; conditions: human, in vivo
Procedure, shortened: (§6)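 Trough sampling: blood was drawn immediately before the 20-min IV CMS infusion (every 8 h), and CSF was taken from EVD systems within 1 h before infusion. Samples were stored at −80°C and analysed by LC-MS-MS for colistin, and for CMS via acid hydrolysis with subtraction. CSF was diluted 1:1 with serum. Values are means of two days.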

[11] = Ratio of drug level in cerebrospinal fluid to Serum of pediatric patient with gram-negative bacterial infection before initiation of 4.8 mg/kg/day, iv administered every 8 hrs for 7 days by LS/MS/MS analysis; parameters: route intravenous; conditions: human, csf; procedure, shortened: as §5
[12] = Ratio of drug level in cerebrospinal fluid to Serum of pediatric patient with gram-negative bacterial infection at 18 mg/kg/day, iv administered every 8 hrs for 42 days by LS/MS/MS analysis; parameters: route intravenous; conditions: human, csf; procedure, shortened: as §5
[13] = Ratio of drug level in cerebrospinal fluid to Serum of pediatric patient with gram-negative bacterial infection assessed as Colistin level at 16 mg/kg/day, iv administered every 8 hrs for 51 days by LS/MS/MS analysis; parameters: route intravenous; conditions: human, csf; procedure, shortened: as §5
[14] = Ratio of drug level in cerebrospinal fluid to Serum of pediatric patient with gram-negative bacterial infection assessed as Colistin level at 4.8 mg/kg/day, iv administered every 8 hrs for 7 days by LS/MS/MS analysis; parameters: route intravenous; conditions: human, csf; procedure, shortened: as §5
Serum [15] = assay: Drug level in pediatric patient serum with gram-negative bacterial infection assessed as Colistin level at 16 mg/kg/day, iv administered every 8 hrs for 93 days measured after 30 mins by LS/MS/MS analysis; parameters: route intravenous; conditions: human, in vivo, 0.5 h; procedure, shortened: as §2
[16] = Drug level in pediatric patient cerebrospinal fluid with gram-negative bacterial infection assessed as Colistin level at 4.8 mg/kg/day, iv administered every 8 hrs for 7 days measured after 30 mins by LS/MS/MS analysis; parameters: route intravenous; conditions: human, in vivo, 0.5 h; procedure, shortened: as §4
[17] = Drug level in pediatric patient cerebrospinal fluid with gram-negative bacterial infection at 4.8 mg/kg/day, iv administered every 8 hrs for 7 days measured after 30 mins by LS/MS/MS analysis; parameters: route intravenous; conditions: human, in vivo, 0.5 h; procedure, shortened: as §1
[18] = Ratio of drug level in cerebrospinal fluid to Serum of pediatric patient with gram-negative bacterial infection before initiation of 16 mg/kg/day, iv administered every 8 hrs for 93 days by LS/MS/MS analysis; parameters: route intravenous; conditions: human, csf; procedure, shortened: as §5
[19] = Drug level in pediatric patient cerebrospinal fluid with gram-negative bacterial infection before initiation of 4.8 mg/kg/day, iv administered every 8 hrs for 7 days by LS/MS/MS analysis; parameters: route intravenous; conditions: human, in vivo; procedure, shortened: as §6
Serum [20] = assay: Drug level in pediatric patient serum with gram-negative bacterial infection at 16 mg/kg/day, iv administered every 8 hrs for 93 days measured after 30 mins by LS/MS/MS analysis; parameters: route intravenous; conditions: human, in vivo, 0.5 h; procedure, shortened: as §3
Serum [21] = assay: Drug level in pediatric patient serum with gram-negative bacterial infection at 16 mg/kg/day, iv administered every 8 hrs for 51 days measured after 30 mins by LS/MS/MS analysis; parameters: route intravenous; conditions: human, in vivo, 0.5 h; procedure, shortened: as §3
Serum [22] = assay: Drug level in pediatric patient serum with gram-negative bacterial infection before initiation of 18 mg/kg/day, iv administered every 8 hrs for 42 days by LS/MS/MS analysis; parameters: route intravenous; conditions: human, in vivo; procedure, shortened: as §6
[23] = Drug level in pediatric patient cerebrospinal fluid with gram-negative bacterial infection before initiation of 16 mg/kg/day, iv administered every 8 hrs for 93 days by LS/MS/MS analysis; parameters: route intravenous; conditions: human, in vivo; procedure, shortened: as §6

Drug uptake [1]: 0.09 µg/mL | Drug uptake (Serum [2]): 0.29 µg/mL | Drug uptake (Serum [3]): 2.86 µg/mL | Drug uptake [4]: 0.07 µg/mL | Drug uptake (Serum [5]): 1.6 µg/mL | Ratio [6]: 34.8% | Drug uptake [7]: 0.46 µg/mL | Drug uptake [8]: 0.11 µg/mL | Ratio [9]: 0.9% | Drug uptake (Serum [10]): 0.84 µg/mL | Ratio [11]: 20.6% | Ratio [12]: 0.4% | Ratio [13]: 7.2% | Ratio [14]: 19.3% | Drug uptake (Serum [15]): 1.33 µg/mL | Drug uptake [16]: 0.06 µg/mL | Drug uptake [17]: 0.06 µg/mL | Ratio [18]: 50.9% | Drug uptake [19]: 0.06 µg/mL | Drug uptake (Serum [20]): 8.41 µg/mL | Drug uptake (Serum [21]): 9.89 µg/mL | Drug uptake (Serum [22]): 6.11 µg/mL | Drug uptake [23]: 0.38 µg/mL
Sequence: COLISTIN
